Source: ChEMBL document CHEMBL4725346, “Syntheses and Evaluation of New Bisacridine Derivatives for Dual Binding of G-Quadruplex and i-Motif in Regulating Oncogene c-myc Expression” (J Med Chem, 2020)
The source made the active and inactive calls. No cut-off for these calls is given here.

Columns and labels:
Quadruplex DNA [1] = assay: Stabilization of c-myc promoter G-quadruplex DNA Pu27 (unknown origin) by 1H NMR spectra analysis; format: nucleic-acid assay
Summary of the method: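 1D ¹H NMR titration with water suppression at 25 °C on a 600 MHz spectrometer. DNA at 0.5 mM in 10% D₂O/90% H₂O: Pu27 in 10 mM Tris-HCl pH 7.4, Py33 in 1× BPES pH 6.4. Annealed at 95 °C for 5 min before titration; ligand stock in d₆-DMSO.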

SiHa [2] = assay: Induction of cell cycle arrest in human SiHa cells assessed as accumulation of cells at S phase at 0.60 uM after 24 hrs by propidium iodide staining based flow cytometry (reference value: 17.74%); format: functional; details: dose 0.6 µM
[3] = Drug uptake in human SiHa cells; format: ADME, cell-based
SiHa [4] = assay: Antitumor activity against human SiHa cells xenografted in BALB/c nude mouse assessed as reduction in tumor weight at 15 mg/kg, ip administered once per 2 days for 18 days relative to control; format: functional; design: scale not given: the % may be the effect or the level left; details: time 18 day
Summary of the method: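 SiHa tumor fragments from donor xenografts (grown to about 1,000 mm³) implanted in the underarm of female BALB/c nude mice; six per group. Dosed ip once every two days for 18 days, saline as negative control, cisplatin 0.2 mg/kg as positive control. Tumor volume = length × width²/2. Tumors weighed at sacrifice.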

[5] = Toxicity in BALB/c nude mouse xenografted with human SiHa cells assessed as effect on spleen weight at 15 mg/kg, ip administered once per 2 days for 18 days; format: organism-based; details: in vivo, 432 h, time 18 day
Summary of the method: (§1)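 SiHa tumour fragments passaged from donor mice implanted in the underarm of female BALB/c nude mice (six per group). Compound given at 15 mg/kg ip once every two days for 18 days, with saline and cisplatin 0.2 mg/kg control groups. Body weight recorded every two days; at day 18 mice were sacrificed and organs weighed.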

SiHa [6] = assay: Induction of cell cycle arrest in human SiHa cells assessed as accumulation of cells at S phase at 0.30 uM after 24 hrs by propidium iodide staining based flow cytometry (reference value: 17.74%); format: functional; details: dose 0.3 µM
[7] = Toxicity in BALB/c nude mouse xenografted with human SiHa cells assessed as effect on body weight at 15 mg/kg, ip administered once per 2 days for 18 days; format: organism-based; details: in vivo, 432 h, time 18 day; summary of the method: as §1
[8] = Stabilization of c-myc promoter i-motif DNA Py33 (unknown origin) assessed as effect on melting temperature at 5 uM by CD spectroscopy
Summary of the method: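 CD melting: Py33 at 1 µM in 1× BPES pH 6.4, with or without ligand. Annealed at 95 °C for 5 min, slowly cooled, then heated at 1 °C/min while monitoring 260 nm. Tm obtained by curve fitting.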

Quadruplex DNA [9] = assay: Binding affinity to c-myc promoter G-quadruplex/i-motif in human SiHa cells assessed as reduction in c-myc expression at 2.5 uM incubated for 24 hrs by Western blot analysis; format: cell-based; design: scale not given: the % may be the effect or the level left
Summary of the method: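 SiHa cells treated 24 h at 0, 0.625, 1.25 and 2.5 μM, then lysed in buffer with 1 mM PMSF. Protein measured by BCA, equal loads run on 8% gel and blotted to PVDF. Probed with anti-c-MYC and anti-β-actin (loading control), HRP anti-rabbit secondary, chemiluminescence read-out.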

Quadruplex DNA [10] = assay: Stabilization of 5'-FAM/3'-TAMRA labeled c-myc promoter G-quadruplex DNA FPu22T (unknown origin) assessed as change in melting temperature at 1 uM by FRET assay (reference value: 66.5 degreeC); format: nucleic-acid assay
Summary of the method: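 FRET melting of dual FAM/TAMRA-labelled FPu22T annealed in 10 mM Tris-HCl pH 7.4 with KCl. Final 0.2 µM DNA with or without ligand. Excitation 470 nm, emission 530 nm, read every 1 °C over 37–99 °C on a real-time PCR cycler. ΔTm = Tm(DNA+ligand) − Tm(DNA).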

[11] = Binding affinity to 5'-biotin labeled c-myc promoter i-motif DNA Py33 (unknown origin) by surface plasmon resonance method
Summary of the method: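 SPR: 5'-biotin DNA diluted to 1 μM and captured (1000 RU) on a sensor chip, with a blank cell as reference. Running buffers: Py33 in 20 mM MES pH 5.8, 100 mM KCl, 0.05% Tween-20; Pu27 and duplex in 50 mM Tris-HCl pH 7.4, 100 mM KCl. Six ligand concentrations serially diluted from DMSO stock. Association 260 s, dissociation 300 s at 25 °C; NaOH regeneration; blank sensorgrams subtracted.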

SiHa [12] = assay: Induction of apoptosis in human SiHa cells assessed as increase in cleaved caspase-9 level incubated for 24 hrs by Western blot analysis; format: functional, cell-based; details: dose microM 0.6-2.4, time 24.0 hrs
Quadruplex DNA [13] = assay: Binding affinity to c-myc promoter G-quadruplex/i-motif in human SiHa cells assessed as reduction in c-myc mRNA level incubated for 24 hrs by qRT-PCR analysis; format: cell-based; details: dose microM 0.625-2.5, time 24.0 hrs
Summary of the method: (§2)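 SiHa cells at 0, 0.625, 1.25 and 2.5 μM for 24 h; DMSO control. Total RNA extracted with TRIzol. 1.5 μg RNA reverse-transcribed with oligo dT18 and M-MLV (42 °C 60 min). PCR of 30 cycles (95/58/72 °C), products run on 1.2% agarose. β-actin as internal control; three repeats.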

A549 = assay: Antiproliferative activity against human A549 cells after 48 hrs by MTT assay; format: functional, cell-based; details: A549, 48 h
Summary of the method: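 Cells seeded at 5.0×10^3 per well, pre-incubated 12 h at 37 °C, 5% CO2, then exposed to compounds for 48 h; DMSO-only control. MTT (2.5 mg/mL) added for 4 h, formazan dissolved in DMSO, absorbance at 570 nm. Each dose tested in triplicate; IC50 from percentage survival relative to negative control.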

Quadruplex DNA [14] = assay: Binding affinity to c-myc wild-type promoter G-quadruplex/i-motif (unknown origin) expressed in human SiHa cells assessed as reduction in c-myc transcription by measuring decrease in ratio of renilla/firefly luciferase activity at 1/3 IC50 after 48 hrs by dual-luciferase reporter assay; format: cell-based
Summary of the method: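 SiHa cells transfected with 200 ng psiCHECK2 plasmid carrying wild-type, mutant or deleted c-myc promoter. Compounds added 8 h after transfection, then incubated 48 h at 37 °C. Cells washed with ice-cold PBS; Renilla/firefly activity ratio read by dual-luciferase assay.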

SiHa [15] = assay: Induction of apoptosis in human SiHa cells assessed as necrotic cells at 0.6 uM after 24 hrs by annexin V/FITC-propidium iodide staining-based flow cytometric method ( Rvb = 0.1%); format: functional
SiHa [16] = assay: Induction of cell cycle arrest in human SiHa cells assessed as accumulation of cells at G2/M phase at 0.15 uM after 24 hrs by propidium iodide staining based flow cytometry (reference value: 29.71%); format: functional
Raji = assay: Antiproliferative activity against human Raji cells after 48 hrs by MTT assay; format: functional, cell-based
[17] = Binding affinity to 5'-biotin labeled c-myc promoter i-motif DNA Py33 (unknown origin) by UV titration method
Quadruplex DNA [18] = assay: Binding affinity to c-myc promoter G-quadruplex/i-motif in human SiHa cells assessed as reduction in c-myc mRNA level at 2.5 uM incubated for 24 hrs by qRT-PCR analysis; format: cell-based; design: scale not given: the % may be the effect or the level left; summary of the method: as §2

## Cc1ccc2nc3ccc(C)cc3c(NCCCNCCNCCCNc3c4cc(C)ccc4nc4ccc(C)cc34)c2c1
Quadruplex DNA [1]
  Activity: Active
SiHa [2]
  Activity: 13.58%
[3]
  Drug uptake: Active
SiHa [4]
  Activity: 41.6%
[5]
  Activity: Non-Toxic
SiHa [6]
  Activity: 15.22%
[7]
  Activity: Non-Toxic
[8]
  Activity: Active
Quadruplex DNA [9]
  Activity: < 73.9%
Quadruplex DNA [10]
  ΔTm: 9.9 °C
[11]
  Kd: 2400 nM
SiHa [12]
  Activity: Dose-dependent effect
Quadruplex DNA [13]
  Activity: Dose-dependent effect
A549
  IC50: 180 nM
Quadruplex DNA [14]
  Activity: Active
SiHa [15]
  Activity: 0.5%
SiHa [16]
  Activity: 34.13%
Raji
  Activity: Active
[17]
  Activity: Active
Quadruplex DNA [18]
  Activity: < 76.9%
